Active and inactive are the calls of the source. The calls are words filed in the database; no cut-off is given here.
Tests used:
[1] = biological target: T1, Signal transducer and activator of transcription 3 (Homo sapiens, UniProt P40763); test: Inhibition of STAT3 transcriptional activity in human HeLa cells at 100 uM by luciferase reporter gene assay; format: cell-based
Method in brief: (§1)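 STAT3-dependent luciferase reporter gene assay in HeLa cells. Activity is reported as percent inhibition at a single 100 μM concentration, or as an IC50.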

[2] = biological target: T1, Signal transducer and activator of transcription 3; test: Inhibition of STAT3 transcriptional activity in human HeLa cells by luciferase reporter gene assay; format: cell-based; method in brief: as §1
[3] = biological target: T1, Signal transducer and activator of transcription 3; test: Inhibition of STAT3 dimerization transfected in HEK293 cells at 50 uM after 24 hrs followed by 1 hr stimulation with 50 ng/ml IL-6 by FRET assay; format: cell-based
Method in brief: (§2)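 Cell-based FRET dimerization read-out in HEK293 cells co-expressing STAT3-CFP and STAT3-YFP. Cells were pretreated with compound before IL-6 stimulation, and the FRET signal from the STAT3–STAT3 interaction was measured. Values are given as percent inhibition of the signal.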

[4] = biological target: T1, Signal transducer and activator of transcription 3; test: Inhibition of STAT3 dimerization transfected in HEK293 cells at 100 uM after 24 hrs followed by 1 hr stimulation with 50 ng/ml IL-6 by FRET assay; format: cell-based; details: 10 uM, in the assay text read “at 10 uM” for “at 100 uM”; method in brief: as §2
[5] = biological target: T1, Signal transducer and activator of transcription 3; test: Inhibition of STAT3 in IL-6 stimulated human MDA-MB-468 cells assessed as reduction in amplification of c-myc promoter by CHIP assay; format: cell-based
Method in brief: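 Chromatin immunoprecipitation in compound-treated MDA-MB-468 breast cancer cells. STAT3 occupancy of the c-myc promoter was judged by amplification of the c-myc promoter from the immunoprecipitate.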

[6] = biological target: T1, Signal transducer and activator of transcription 3; test: Inhibition of STAT3 in human MDA-MB-468 cells assessed as reduction in c-myc expression at 10 uM by Western blotting; format: cell-based
Method in brief: (§3)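 MDA-MB-468 breast cancer cells were treated with compound at a series of concentrations. Cell lysates were analysed by Western blotting for c-myc, cyclin D1 and survivin, with STAT3 Tyr705 phosphorylation probed alongside.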

[7] = biological target: T1, Signal transducer and activator of transcription 3; test: Inhibition of STAT3 in human MDA-MB-468 cells assessed as reduction in c-myc expression at 20 uM by Western blotting; format: cell-based; method in brief: as §3
[8] = biological target: T1, Signal transducer and activator of transcription 3; test: Inhibition of STAT3 in human MDA-MB-468 cells assessed as reduction in c-myc expression at 50 uM by Western blotting; format: cell-based; method in brief: as §3
[9] = biological target: T1, Signal transducer and activator of transcription 3; test: Inhibition of STAT3 in human MDA-MB-468 cells assessed as reduction in cyclin D1 expression at 10 uM by Western blotting; format: cell-based; method in brief: as §3
[10] = biological target: T1, Signal transducer and activator of transcription 3; test: Inhibition of STAT3 in human MDA-MB-468 cells assessed as reduction in cyclin D1 expression at 20 uM by Western blotting; format: cell-based; method in brief: as §3
[11] = biological target: T1, Signal transducer and activator of transcription 3; test: Inhibition of STAT3 in human MDA-MB-468 cells assessed as reduction in cyclin D1 expression at 50 uM by Western blotting; format: cell-based; method in brief: as §3
[12] = biological target: T1, Signal transducer and activator of transcription 3; test: Inhibition of STAT3 in human MDA-MB-468 cells assessed as reduction in survivin expression at 10 uM by Western blotting; format: cell-based; method in brief: as §3
[13] = biological target: T1, Signal transducer and activator of transcription 3; test: Inhibition of STAT3 in human MDA-MB-468 cells assessed as reduction in survivin expression at 20 uM by Western blotting; format: cell-based; method in brief: as §3
[14] = biological target: T1, Signal transducer and activator of transcription 3; test: Inhibition of STAT3 in human MDA-MB-468 cells assessed as reduction in survivin expression at 50 uM by Western blotting; format: cell-based; method in brief: as §3
[15] = biological target: T1, Signal transducer and activator of transcription 3; test: Inhibition of STAT3 DNA binding activity in IL-6 stimulated human MDA-MB-468 cells at 50 uM by transcription factor ELISA; format: cell-based
[16] = biological target: T2, Signal transducer and activator of transcription 1-alpha/beta (Homo sapiens) (UniProt P42224); test: Inhibition of STAT1 DNA binding activity in IL-6 stimulated human MDA-MB-468 cells at 50 uM by transcription factor ELISA; format: cell-based
T2 sequence (whole entry): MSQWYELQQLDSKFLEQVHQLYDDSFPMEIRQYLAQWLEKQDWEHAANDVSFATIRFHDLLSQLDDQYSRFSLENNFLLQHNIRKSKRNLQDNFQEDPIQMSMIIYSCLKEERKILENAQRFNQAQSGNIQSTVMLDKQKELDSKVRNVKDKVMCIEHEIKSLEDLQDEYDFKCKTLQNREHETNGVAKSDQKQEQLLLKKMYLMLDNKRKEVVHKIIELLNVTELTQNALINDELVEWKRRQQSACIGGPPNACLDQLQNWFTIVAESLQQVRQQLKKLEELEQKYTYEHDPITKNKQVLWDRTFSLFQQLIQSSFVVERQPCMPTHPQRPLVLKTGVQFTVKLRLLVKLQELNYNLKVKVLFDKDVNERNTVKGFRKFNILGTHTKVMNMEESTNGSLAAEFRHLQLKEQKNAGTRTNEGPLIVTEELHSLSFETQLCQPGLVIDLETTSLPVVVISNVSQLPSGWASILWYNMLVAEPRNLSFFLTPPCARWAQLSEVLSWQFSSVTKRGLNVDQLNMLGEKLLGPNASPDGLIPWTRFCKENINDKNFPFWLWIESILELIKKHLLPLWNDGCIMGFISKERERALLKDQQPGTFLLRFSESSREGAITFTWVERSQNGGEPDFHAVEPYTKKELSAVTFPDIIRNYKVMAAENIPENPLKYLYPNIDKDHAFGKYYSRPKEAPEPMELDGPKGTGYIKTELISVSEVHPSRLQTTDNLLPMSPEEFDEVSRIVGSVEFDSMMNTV

[17] = biological target: T3, Signal transducer and activator of transcription 5A (Homo sapiens) (UniProt P42229); test: Inhibition of STAT5a DNA binding activity in IL-6 stimulated human MDA-MB-468 cells at 50 uM by transcription factor ELISA; format: cell-based
T3 sequence (whole entry): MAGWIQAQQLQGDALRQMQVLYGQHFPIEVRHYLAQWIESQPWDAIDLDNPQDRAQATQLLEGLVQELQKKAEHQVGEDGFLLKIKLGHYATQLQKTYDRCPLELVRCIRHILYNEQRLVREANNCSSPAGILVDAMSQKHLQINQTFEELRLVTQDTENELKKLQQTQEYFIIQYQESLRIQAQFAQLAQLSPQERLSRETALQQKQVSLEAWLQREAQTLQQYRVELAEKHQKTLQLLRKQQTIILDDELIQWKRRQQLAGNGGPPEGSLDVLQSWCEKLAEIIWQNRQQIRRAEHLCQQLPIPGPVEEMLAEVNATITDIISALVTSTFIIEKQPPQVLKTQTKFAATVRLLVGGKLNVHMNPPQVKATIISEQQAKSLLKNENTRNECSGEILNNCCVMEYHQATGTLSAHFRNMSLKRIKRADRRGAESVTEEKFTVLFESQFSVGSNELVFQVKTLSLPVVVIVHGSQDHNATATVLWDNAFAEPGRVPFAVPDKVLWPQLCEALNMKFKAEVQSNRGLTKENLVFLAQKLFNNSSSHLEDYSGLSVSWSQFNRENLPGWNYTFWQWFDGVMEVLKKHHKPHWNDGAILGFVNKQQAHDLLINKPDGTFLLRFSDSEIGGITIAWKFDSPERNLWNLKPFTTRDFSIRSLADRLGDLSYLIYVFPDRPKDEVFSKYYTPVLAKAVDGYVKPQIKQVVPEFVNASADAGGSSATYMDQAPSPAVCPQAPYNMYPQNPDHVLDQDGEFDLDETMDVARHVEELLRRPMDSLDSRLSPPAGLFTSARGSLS

[18] = biological target: T4, Signal transducer and activator of transcription 5B (Homo sapiens) (UniProt P51692); test: Inhibition of STAT5b DNA binding activity in IL-6 stimulated human MDA-MB-468 cells at 50 uM by transcription factor ELISA; format: cell-based
T4 sequence (whole entry): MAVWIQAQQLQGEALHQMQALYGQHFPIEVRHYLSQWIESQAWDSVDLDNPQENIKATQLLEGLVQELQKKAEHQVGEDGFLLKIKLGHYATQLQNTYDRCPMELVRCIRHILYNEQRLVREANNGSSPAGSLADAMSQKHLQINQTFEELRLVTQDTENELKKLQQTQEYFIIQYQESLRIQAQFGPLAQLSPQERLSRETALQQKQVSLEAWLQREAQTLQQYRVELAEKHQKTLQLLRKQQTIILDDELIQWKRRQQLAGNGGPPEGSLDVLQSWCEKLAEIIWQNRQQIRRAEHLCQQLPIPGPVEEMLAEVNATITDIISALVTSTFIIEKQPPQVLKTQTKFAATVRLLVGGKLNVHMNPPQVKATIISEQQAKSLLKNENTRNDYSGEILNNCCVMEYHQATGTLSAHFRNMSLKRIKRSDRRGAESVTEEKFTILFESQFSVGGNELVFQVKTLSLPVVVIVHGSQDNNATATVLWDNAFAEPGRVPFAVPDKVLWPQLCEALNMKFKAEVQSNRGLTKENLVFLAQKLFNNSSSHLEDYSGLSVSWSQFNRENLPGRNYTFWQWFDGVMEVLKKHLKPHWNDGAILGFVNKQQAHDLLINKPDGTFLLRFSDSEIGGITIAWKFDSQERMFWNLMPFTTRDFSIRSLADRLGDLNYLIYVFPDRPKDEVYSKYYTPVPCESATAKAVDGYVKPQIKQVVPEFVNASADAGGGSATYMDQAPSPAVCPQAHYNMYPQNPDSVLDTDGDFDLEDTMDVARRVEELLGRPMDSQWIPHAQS

SCC-3 = test: Antitumor activity against human SCC-3 cells xenografted in BALB/cA-v/v nude mouse assessed as decrease in tumor volume at 160 mg/kg, po QD for 4 days measured on 4th day relative to control; format: functional; parameters: scale not given: the % may be the effect or the level left
Method in brief: (§4)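 Human SCC-3 lymphoma cells implanted subcutaneously in nude mice. Compound given by oral gavage at 160 mg/kg once daily for 4 days. Tumour growth was assessed on day 4 against untreated controls, with significance taken at p < 0.05. Body weight and signs of toxicity were monitored over the same period.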

Mus musculus [19] = species on record: Mus musculus; test: Toxicity in BALB/cA-v/v nude mouse assessed as increase in body weight relative to control; format: organism-based; details: in vivo; method in brief: as §4
Mus musculus [20] = species on record: Mus musculus; test: Toxicity in BALB/cA-v/v nude mouse assessed as mortality; format: organism-based; details: in vivo
[21] = Plasma concentration in CD1(ICR) mouse at 160 mg/kg, po after 8 hrs by LC-MS analysis; format: ADME, organism-based; parameters: dose 160 mg/kg, route oral
MDA-MB-468 = test: Induction of apoptosis in human MDA-MB-468 cells assessed as increase in caspase3/7 activity at 1-100 uM by fluorescence assay; format: functional, cell-based
MDA-MB-453 = test: Induction of apoptosis in human MDA-MB-453 cells assessed as increase in caspase3/7 activity at 1-100 uM by fluorescence assay; format: functional, cell-based

T1 sequence (P40763 whole entry): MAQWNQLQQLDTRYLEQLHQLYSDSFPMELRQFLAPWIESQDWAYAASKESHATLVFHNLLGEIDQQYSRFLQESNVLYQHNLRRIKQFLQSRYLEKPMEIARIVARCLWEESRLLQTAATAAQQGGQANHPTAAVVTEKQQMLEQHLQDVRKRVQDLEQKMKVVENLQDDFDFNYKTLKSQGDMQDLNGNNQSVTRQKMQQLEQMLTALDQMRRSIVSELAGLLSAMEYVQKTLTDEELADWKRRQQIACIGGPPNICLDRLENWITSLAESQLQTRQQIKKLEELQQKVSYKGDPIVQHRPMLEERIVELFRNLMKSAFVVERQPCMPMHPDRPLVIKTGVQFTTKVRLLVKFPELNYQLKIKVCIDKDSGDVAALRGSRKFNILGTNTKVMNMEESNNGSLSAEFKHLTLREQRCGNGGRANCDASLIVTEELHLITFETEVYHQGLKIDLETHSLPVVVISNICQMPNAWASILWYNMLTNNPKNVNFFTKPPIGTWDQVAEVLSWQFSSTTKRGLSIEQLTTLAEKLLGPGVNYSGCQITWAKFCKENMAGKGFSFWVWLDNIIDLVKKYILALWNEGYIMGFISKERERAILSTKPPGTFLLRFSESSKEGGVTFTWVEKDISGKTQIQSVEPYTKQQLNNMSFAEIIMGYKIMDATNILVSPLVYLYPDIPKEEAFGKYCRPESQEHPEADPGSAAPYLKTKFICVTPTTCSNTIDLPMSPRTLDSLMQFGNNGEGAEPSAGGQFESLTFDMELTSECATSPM

**Q.** Which inhibition [1] does the source give for `O=C(Nc1nnc(-c2ccc(Cl)cc2)o1)c1cc(-c2ccccc2)nc2ccccc12` here?
**A.** The inhibition was 115%.

**Q.** And the IC50 [2]?
**A.** The IC50 was 61 µM.

**Q.** With `O=C(Nc1nnc(-c2ccco2)o1)c1ccnc2ccccc12` as the compound, how does the inhibition [1] read?
**A.** The inhibition was -5%.

**Q.** What about the inhibition [3] of the same compound?
**A.** The inhibition was -4%.

**Q.** And the inhibition [4]?
**A.** Its inhibition is -2%.

**Q.** Which inhibition [1] does the source give for `O=C(Nc1nnc(-c2ccco2)s1)c1cc(-c2ccccc2)nc2ccccc12` here?
**A.** Its inhibition is 26%.

**Q.** With `O=C(Nc1nnc(-c2ccco2)o1)c1cc(-c2cccnc2)nc2ccccc12` as the compound, how does the inhibition [1] read?
**A.** The inhibition was 12%.

**Q.** For `O=C(Nc1nnc(-c2ccco2)o1)c1cc(-c2ccco2)nc2ccccc12`, which inhibition [1] is on record?
**A.** Its inhibition is 129%.

**Q.** And the IC50 [2]?
**A.** The IC50 was 66 µM.

**Q.** Which inhibition [1] does the source give for `CCOC(=O)c1nnc(NC(=O)c2cc(-c3ccccc3)nc3ccccc23)o1` here?
**A.** Its inhibition is 38%.

**Q.** Which results are given for `O=C(Nc1nnc(-c2ccco2)o1)c1cc(-c2ccccc2)nc2ccccc12`?
**A.** inhibition [1]: 99%; IC50 [2]: 74 µM; inhibition [3]: 62%; inhibition [4]: 9%; inhibition [5]: Active; inhibition [6]: Active; inhibition [7]: Active; inhibition [8]: Active; inhibition [9]: Active; inhibition [10]: Active; inhibition [11]: Active; inhibition [12]: Active; inhibition [13]: Active; inhibition [14]: Active; inhibition [15]: Active; inhibition [16]: inactive; inhibition [17]: inactive; inhibition [18]: inactive; Activity (SCC-3): 40%; Activity (Mus musculus [19]): Non-toxic; Activity (Mus musculus [20]): Non-toxic; concentration at 8 h [21]: > 260 µM; Activity (MDA-MB-468): Active; Activity (MDA-MB-453): inactive

**Q.** What does the source list for `O=C(Nc1nnc(-c2ccccc2)o1)c1cc(-c2ccccc2)nc2ccccc12`?
**A.** inhibition [1]: 105%; IC50 [2]: 66 µM; inhibition [3]: 60%; inhibition [4]: 43%

**Q.** Which inhibition [1] does the source give for `CCc1nnc(NC(=O)c2cc(-c3ccccc3)nc3ccccc23)o1` here?
**A.** Its inhibition is 33%.

**Q.** With `O=C(Nc1nnc(-c2ccccc2Cl)o1)c1cc(-c2ccccc2)nc2ccccc12` as the compound, how does the inhibition [1] read?
**A.** Its inhibition is 5%.

Reference: ChEMBL document CHEMBL1687687, “Identification of a New Series of STAT3 Inhibitors by Virtual Screening” (ACS Med Chem Lett, 2010)
